pIC50, pKd, pKi: −log10 of the molar value. Entries after “also recorded” stand apart in the source; their conditions may differ.
Experiments:
MDA-MB-231 cells [1] = assay: Apoptosis assay, flow cytometry with Annexin V-FITC and PI staining; assay type: cell-based; details: 24 h; for Percentage apoptosis: Annexin V-positive/PI-negative cells; for Percentage necrosis: Annexin V-positive/PI-positive cells
Summary of the method: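 MDA-MB-231 cells exposed 24 h to test compound at increasing concentrations or 1% DMSO, stained with Annexin V-FITC and PI, and analysed by flow cytometry. Apoptotic = Annexin V-positive/PI-negative; necrotic = Annexin V-positive/PI-positive, each as % of cells.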

uPAR = uPAR (Homo sapiens, UniProt Q03405); assay: Fluorescence polarization competition assay, displacement of AE147-FAM peptide; assay type: binding; details: uPAR 320 nM, AE147-FAM 100 nM
Sequence of uPAR (Q03405 23-335): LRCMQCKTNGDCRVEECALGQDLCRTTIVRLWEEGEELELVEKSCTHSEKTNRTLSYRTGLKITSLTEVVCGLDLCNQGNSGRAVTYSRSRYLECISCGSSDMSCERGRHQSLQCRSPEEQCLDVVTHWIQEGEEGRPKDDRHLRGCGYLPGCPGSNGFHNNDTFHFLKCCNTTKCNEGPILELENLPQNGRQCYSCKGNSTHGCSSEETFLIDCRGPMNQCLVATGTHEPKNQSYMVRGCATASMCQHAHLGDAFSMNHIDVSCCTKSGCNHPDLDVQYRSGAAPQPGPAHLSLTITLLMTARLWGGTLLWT
Summary of the method: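 Competition binding: test compound diluted in DMSO, then in PBS with 0.01% Triton X-100 (final 100 μM to 0.046 μM). uPAR preincubated with compound ≥15 min, then fluorescein-labelled AE147 peptide added (final uPAR 320 nM, peptide 100 nM, DMSO 2%). Duplicate wells; polarization read at ex 485/em 530 nm. mP values converted to % inhibition; Ki from an online Ki calculator.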

[2] = test system: phospho-p44/42 MAPK in MDA-MB-231 cells; assay: Western blot analysis of p44/42 MAPK phosphorylation; assay type: cell-based; details: 50 μM, 30 min, serum starved cells on fibronectin
Summary of the method: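 Serum-starved MDA-MB-231 cells (1.5 × 10^6/well) plated on wells coated with 30 ng μl-1 fibronectin, with 50 μM test compound or DMSO, for 30 min. Lysed in RIPA with protease/phosphatase inhibitors. 30 μg protein run on 10% SDS-PAGE and blotted. Probed overnight at 4°C with phospho-p44/42 (Thr202/Tyr204) or total p44/42 antibodies (1:2000), then fluorescent secondaries; actin loading control.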

[3] = target: urokinase receptor (uPAR) (UniProt Q03405); assay: fluorescence polarisation
Sequence of urokinase receptor (uPAR) (Q03405 23-305): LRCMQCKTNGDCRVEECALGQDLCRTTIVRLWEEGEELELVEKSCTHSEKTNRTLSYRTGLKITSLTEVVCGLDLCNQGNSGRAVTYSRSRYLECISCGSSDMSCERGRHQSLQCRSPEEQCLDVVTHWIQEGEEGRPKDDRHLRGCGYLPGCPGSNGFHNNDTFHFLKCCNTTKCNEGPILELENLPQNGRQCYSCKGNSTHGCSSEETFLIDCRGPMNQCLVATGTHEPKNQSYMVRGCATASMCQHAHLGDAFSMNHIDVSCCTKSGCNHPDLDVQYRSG

AsPC-1 cells = assay: Cell viability by MTT assay, 3 days; assay type: cell-based; details: Homo sapiens, ASPC1, read-out: IC50, MTT
Summary of the method: (§1)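 Cells (10^4/well) plated overnight, then exposed to test compound or DMSO control for 3 days. Viability by MTT, absorbance 570 nm with 630 nm reference. Culture: MDA-MB-231 and PANC-1 in DMEM, AsPC-1 in RPMI medium, each with 10% FBS and 1% penicillin/streptomycin, 37°C, 5% CO2.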

MDA-MB-231 cells [4] = assay: Cell viability by MTT at 16 h, time frame of invasion and migration studies; assay type: cell-based
Summary of the method: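 MDA-MB-231 viability read by MTT after 16 h exposure to test compound, matching the time frame of the invasion and migration assays.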

MDA-MB-231 migration = assay: Wound healing migration assay; assay type: cell-based
Summary of the method: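 Confluent MDA-MB-231 monolayers scratched with a pipette tip, washed, and cultured in complete medium with test compound. Wound closure measured as distance between wound edges in three random regions immediately after wounding and at 16 h and 40 h, by microscopy.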

MDA-MB-231 cell adhesion = assay: Cell adhesion to fibronectin; assay type: cell-based; details: Homo sapiens, MDA-MB-231, read-out: IC50, cell adhesion
Summary of the method: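 Wells coated with 15 ng μl-1 fibronectin overnight at 4 °C, blocked 1 h with 2% BSA/PBS. MDA-MB-231 cells serum-starved 4 h, suspended at 2.5 × 10^4 cells ml-1 in 0.1% FBS DMEM with test compound at various concentrations or DMSO, and held 90 min at 37 °C. Washed three times with PBS; adherent cells by MTT (570/630 nm).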

[5] = test system: MDA-MB-231 matrix metalloproteinase (MMP-9) activity; assay: Gelatin zymography; assay type: cell-based; details: read-out: IC50, MMP-9 activity, 24 h treatment
Summary of the method: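 MDA-MB-231 cells treated with test compound 24 h in serum-free medium. Conditioned medium concentrated and run on 7.5% SDS gels with 1 mg/mL gelatin. Gels washed twice in 2.5% Triton X-100 (30 min, room temperature), incubated 36 h at 37 °C in 50 mM Tris-HCl pH 7.6, 200 mM NaCl, 10 mM CaCl2, 0.02% Brij 35. Coomassie-stained; clear MMP-9 bands quantified by imaging.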

MDA-MB-231 cells [6] = assay: Cell viability by MTT assay, 3 days; assay type: cell-based; details: Homo sapiens, MDA-MB-231, read-out: IC50, MTT
Summary of the method: as §1

[7] = test system: NF-κB, HIF1α and ERK in MDA-MB-231 cells; assay: Luciferase reporter assay; assay type: cell-based; details: 25 μM
Summary of the method: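 MDA-MB-231 cells transfected with pathway-focused reporters (NF-κB, hypoxia, MAPK/ERK); medium switched to complete DMEM (10% FBS) 16 h after transfection. Test compound (25 μM) added at 46 h; dual-luciferase readout (firefly/Renilla) at 48 h. Fold change = normalized ratio of treated reporter divided by that of untreated reporter; triplicate.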

MDA-MB-231 invasion = assay: Matrigel Boyden chamber invasion assay; assay type: cell-based
Summary of the method: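 Matrigel invasion chambers; insert underside coated with 30 ng μl-1 fibronectin overnight at 4 °C; inserts equilibrated 2 h in serum-free medium. After 4 h starvation, 5 × 10^4 MDA-MB-231 cells in 0.1% FBS medium with test compound or 1% DMSO placed upper; 10% FBS medium with same compound lower. After 16 h at 37°C, invaded cells methanol-fixed, hematoxylin-stained, counted in ten 200× fields.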

PANC-1 cells = assay: Cell viability by MTT assay, 3 days; assay type: cell-based; details: Homo sapiens, PANC-1, read-out: IC50, MTT
Summary of the method: as §1

Molecule | pKi (uPAR; Ki) | Percentage apoptosis (MDA-MB-231 cells [1]; 1 μM) [%] | Percentage necrosis (MDA-MB-231 cells [1]; 1 μM) [%] | Percentage apoptosis (MDA-MB-231 cells [1]; 10 μM) [%] | Percentage necrosis (MDA-MB-231 cells [1]; 10 μM) [%] | Percentage apoptosis (MDA-MB-231 cells [1]; 25 μM) [%] | Percentage necrosis (MDA-MB-231 cells [1]; 25 μM) [%] | Percentage apoptosis (MDA-MB-231 cells [1]; 50 μM) [%] | Percentage necrosis (MDA-MB-231 cells [1]; 50 μM) [%] | effect on p44/42 MAPK phosphorylation [2] | other results
Cc1ccc(-n2ncc(C(=O)NCCc3ccc(F)cc3)c2C2CCNCC2)cc1C [1g, 1-(3,4-dimethylphenyl)-N-(4-fluorophenethyl)-5-(piperidin-4-yl)-1H-pyrazole-4-carboxamide] | 4.55 |  |  |  |  |  |  |  |  |  | 
COc1ccc(N2C(=O)CCC(C(=O)Nc3ccc(OC)cc3OC)C2c2ccc(F)cc2)cc1 (stereo not drawn) [compound 4, anti-N-(2,4-dimethoxyphenyl)-2-(4-fluorophenyl)-1-(4-methoxyphenyl)-6-oxopiperidine-3-carboxamide] |  | 4 | 3 | 2 | 14 | 3 | 6 | 3 | 5 | no inhibition | pKi (uPAR): 4.72
fluorescently-labeled AE147 peptide AE147-FAM |  |  |  |  |  |  |  |  |  |  | pKd [3]: 6.30
Cc1ccc(-n2ncc(C(=O)Nc3ccccc3OCc3ccccc3)c2C2CCNCC2)cc1C [1f, N-(2-(benzyloxy)phenyl)-1-(3,4-dimethylphenyl)-5-(piperidin-4-yl)-1H-pyrazole-4-carboxamide] | 4.76 | 3 | 7 | 45 | 15 | 76 | 8 | 61 | 21 | significantly impaired | pIC50 (AsPC-1 cells): 4.85; inhibition at 10 µM (MDA-MB-231 cells [4]; Homo sapiens, MDA-MB-231, 16 h, read-out: inhibition of cell growth): 20%; inhibition at 25 µM (MDA-MB-231 migration; Homo sapiens, MDA-MB-231, read-out: inhibition of cell migration): 70%; pIC50 (MDA-MB-231 cell adhesion): ~4.60; pIC50 [5]: 4.55; pIC50 (MDA-MB-231 cells [6]): 4.60; effect on NF-κB, HIF1α and ERK reporter pathways [7]: impaired all three pathways; effect on invasion (MDA-MB-231 invasion; 10 μM): inhibited invasion; effect on invasion (MDA-MB-231 invasion; 25 μM): completely inhibited invasion; also recorded: complete inhibition of invasion; pIC50 (MDA-MB-231 invasion; Homo sapiens, MDA-MB-231, read-out: IC50, invasion): > 5.00; pIC50 (PANC-1 cells): 4.66
CCOc1ccccc1NC(=O)C1CC(=O)N(c2ccc(OC)cc2)C1c1ccc(OC)cc1 (stereo not shown) [compound 3, N-(2-ethoxyphenyl)-1,2-bis(4-methoxyphenyl)-5-oxopyrrolidine-3-carboxamide] |  | 2 | 6 | 1 | 3 | 2 | 8 | 4 | 7 | no inhibition | cytotoxicity (MDA-MB-231 cells [4]; 25 μM, MTT at 16 h): not cytotoxic; effect on migration (MDA-MB-231 migration; 25 μM, wound healing): no effect on migration; effect on invasion (MDA-MB-231 invasion; 25 μM): moderate inhibition of invasion; inhibition at 25 µM (MDA-MB-231 invasion; Homo sapiens, MDA-MB-231, read-out: inhibition of cell invasion): 50%
COc1cc(NC(=O)c2cnn(-c3ccc(C)c(C)c3)c2C2CCNCC2)cc(C(F)(F)F)c1 [1e, 1-(3,4-dimethylphenyl)-N-(3-methoxy-5-(trifluoromethyl)phenyl)-5-(piperidin-4-yl)-1H-pyrazole-4-carboxamide] | 4.29 |  |  |  |  |  |  |  |  |  | 

Further lines, with some results ahead:

pKi (uPAR; Ki) | Molecule | Percentage apoptosis (MDA-MB-231 cells [1]; 1 μM) [%] | Percentage necrosis (MDA-MB-231 cells [1]; 1 μM) [%] | Percentage apoptosis (MDA-MB-231 cells [1]; 10 μM) [%] | Percentage necrosis (MDA-MB-231 cells [1]; 10 μM) [%] | Percentage apoptosis (MDA-MB-231 cells [1]; 25 μM) [%] | Percentage necrosis (MDA-MB-231 cells [1]; 25 μM) [%] | Percentage apoptosis (MDA-MB-231 cells [1]; 50 μM) [%] | Percentage necrosis (MDA-MB-231 cells [1]; 50 μM) [%] | effect on p44/42 MAPK phosphorylation [2] | other results
4.50 | CCCc1ccc(NC(=O)c2cnn(-c3ccc(C)c(C)c3)c2C2CCNCC2)cc1 [1i, 1-(3,4-dimethylphenyl)-5-(piperidin-4-yl)-N-(4-propylphenyl)-1H-pyrazole-4-carboxamide] | 11 | 7 | 6 | 9 | 46 | 10 | 86 | 12 | significantly impaired | 
4.20 | Cc1ccc(-n2ncc(C(=O)Nc3ccc(C(C)C)cc3)c2C2CCNCC2)cc1C [1h, 1-(3,4-dimethylphenyl)-N-(4-isopropylphenyl)-5-(piperidin-4-yl)-1H-pyrazole-4-carboxamide] |  |  |  |  |  |  |  |  |  | 

From paper PMC4058332 (ChemMedChem, 2013)
